{"source": "ChEMBL document CHEMBL4359864", "about": "“The synthesis and in vitro biological evaluation of novel fluorinated tetrahydrobenzo[j]phenanthridine-7,12-diones against Mycobacterium tuberculosis” (Eur J Med Chem, 2019)"}
{"test_system": "Mycobacterium tuberculosis variant bovis BCG", "assay": "Antimycobacterial activity against Mycobacterium bovis BCG ATCC 35737 by resazurin dye based fluorimetric assay", "format": "functional, organism-based", "summary_of_the_method": "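Resazurin microtiter method as for the bacterial panel. Mycobacteria grown in 7H9 with 10% OADC and 0.5% glycerol; for BCG, 0.05% Tween 80 replaced the glycerol. Cultures were sonicated and needle-passed to single cells. Incubation at 37°C, or 32°C for M. marinum. Fluorescence read at ex 550/em 590 nm; mean of triplicates.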", "units": {"IC50": "µM"}}
{"smiles": "O=C1C2=C(C(=O)c3c1cnc1ccc(C(F)(F)F)cc31)C1CCC2C1", "note": "(configuration not stated)", "IC50": 12.5}
{"smiles": "O=C1C2=C(C(=O)c3c1cnc1ccccc31)C1CCC2C1", "note": "(configuration not stated)", "IC50": 7.9}
{"smiles": "O=C1C2=C(C(=O)c3c1cnc1cc(C(F)(F)F)ccc31)C1CCC2C1", "note": "(configuration not stated)", "IC50": 15}
{"smiles": "O=C1C2=C(C(=O)c3c1cnc1ccc(F)cc31)C1CCC2C1", "note": "(configuration not stated)", "IC50": 10.3}
{"smiles": "O=C1C2=C(C(=O)c3c1cnc1c(F)cccc31)C1CCC2C1", "note": "(configuration not stated)", "IC50": 5.03}
{"smiles": "O=C1C2=C(C(=O)c3c1cnc1cc(F)ccc31)C1CCC2C1", "note": "(configuration not stated)", "IC50": 17.4}
{"smiles": "COc1c(N2C[C@@H]3CCCN[C@@H]3C2)c(F)cc2c(=O)c(C(=O)O)cn(C3CC3)c12", "note": "[MOXIFLOXACIN]", "IC50": 0.03}
